Assay results pooled from the literature.
Lines come from different studies, so protocols differ.
Target: Serine/threonine-protein kinase 38 (STK38, Homo sapiens, UniProt Q15208)

| Structure (SMILES) | test | conditions | remaining binding |
| --- | --- | --- | --- |
| CN(C)c1ncc(F)c(-c2cnn3ncccc23)n1 | binding | 1 µM | 90% |
| COc1cnc(Nc2cccc(S(N)(=O)=O)c2)nc1N1CCN(c2ccccc2)CC1 | binding, competition with immobilised ligand | 1 µM | 78% |
| Cc1cnc(Nc2ccc(C(=O)N3CCC(N4CCCC4)CC3)cc2)nc1-c1cc2ccccc2s1 | binding, competition with immobilised ligand | 1 µM | 79% |
| c1cnn2ncc(-c3ccnc(N4CCC45COC5)n3)c2c1 | binding | 1 µM | 87% |
| CCOCCn1cc(C(=O)Nc2ccc(-n3nc(-c4cccnc4)cc3C(F)(F)F)cn2)ccc1=O | cell-free assay, competition with immobilised ligand | 1 µM | 91% |
| N[C@H]1CCN(c2nccc(-c3cnn4ncccc34)n2)C1 | binding | 1 µM | 100% |
| C[C@@H](c1ccc(-n2cnc3c(N)ncnc32)cc1)N1CCc2nn(C)c(Cc3ccccc3)c2C1=O | binding, competition with immobilised ligand | 0.1 µM | 71% |
| O=C(NCCCN1CCOCC1)c1ccc(Nc2nccc(-c3cc4ccccc4s3)n2)cc1 | binding, competition with immobilised ligand | 1 µM | 66% |
| C[C@@H]1CCN(c2nccc(-c3cnn4ncccc34)n2)C1 | binding | 1 µM | 72% |
| CCS(=O)(=O)c1cc2cc(C[C@@](O)(CC(C)(C)c3ccc(F)cc3C(N)=O)C(F)(F)F)[nH]c2cn1 | cell-free assay, competition with immobilised ligand | 1 µM | 76% |
| COc1ncc2cc3ccccc3nc2c1C#N | cell-free assay, competition with immobilised ligand | 5 µM | 94% |
| O=C(c1ccc(Nc2ncc(Cl)c(-c3cc4ccccc4s3)n2)cc1)N1CCC(N2CCCC2)CC1 | binding, competition with immobilised ligand | 1 µM | 78% |
| C[C@@]1(Cc2ccc(C#N)cc2)C(=O)N(c2cc(Cl)cc(Cl)c2)c2ncc(C(=O)NC3(c4nc(C5CCC5)no4)CC3)n21 | cell-free assay, competition with immobilised ligand | 1 µM | 100% |
| CN(c1nccc(-c2cnn3ncccc23)n1)C1CC1 | binding | 1 µM | 100% |
| Cc1c[nH]c2nccc(Oc3c(F)cc(Nc4cc(Cl)nc(N)n4)cc3F)c12 | cell-free assay, competition with immobilised ligand | 0.1 µM | 89% |
| COc1cnc(Nc2cccc(S(N)(=O)=O)c2)nc1N1CCN(c2ccccc2)C(=O)C1 | binding, competition with immobilised ligand | 1 µM | 84% |
| O=C(Nc1c[nH]nc1C(=O)NC1CCNCC1)c1cc(F)cc(F)c1 | binding, competition with immobilised ligand | 1 µM | 97% |
| COc1ccc2cc(OCC3(C(=O)O)CN(C(=O)c4ccc(F)cc4)C3)ccc2c1 | cell-free assay, competition with immobilised ligand | 1 µM | 98% |
| CN(C)c1nccc(-c2cnc3ncccn23)n1 | binding | 1 µM | 79% |
| FC(F)(F)Oc1cccc(-c2cnc3ccc(-c4ccncc4)nn23)c1 | cell-free assay, competition with immobilised ligand | 5 µM | 80% |
| Cc1c(NC(=O)c2cc(C(N)=O)nc3cc(F)ccc23)c(C(F)(F)F)nn1Cc1ccc(C(C)(C)C)cc1 | cell-free assay, competition with immobilised ligand | 1 µM | 93% |
